Experimental data as given in ChEMBL document CHEMBL1147924, “One pot synthesis of pyrimidine and bispyrimidine derivatives and their evaluation for anti-inflammatory and analgesic activities” (2007).

Legend:
Assay type in all cases: functional
Rattus norvegicus [1] = assay: Antiinflammatory activity against carrageenan-induced paw oedema in Albino rat at 50 mg/kg, po after 3 hrs
Method in brief: (§1)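 Oral dosing. Paw volume was read by plethysmometer immediately after and 3 h after the irritant injection, and the volume difference was taken as oedema. Percent inhibition of oedema was calculated for treated groups against the control group, with a standard-drug group included.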

Mus musculus [2] = assay: Analgesic activity against phenylquinone-induced in Swiss mouse assessed as effect on writhings at 50 mg/kg, po after 20 mins
Method in brief: (§2)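 Female Swiss mice (15–20 g) screened the day before by intraperitoneal 0.2 cm³ of 0.02% aqueous phenylquinone, with writhes counted over 20 min. Mice with more than 10 writhes were used next day in groups of five. They were given the oral dose (25, 50 or 100 mg/kg) 15 min before the phenylquinone challenge, and writhing was recorded.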

Rattus norvegicus [3] = assay: Antiinflammatory activity against carrageenan-induced paw oedema in Albino rat at 100 mg/kg, po after 3 hrs; method in brief: as §1
Mus musculus [4] = assay: Analgesic activity against phenylquinone-induced in Swiss mouse assessed as effect on writhings at 100 mg/kg, po after 20 mins; method in brief: as §2
Mus musculus [5] = assay: Analgesic activity against phenylquinone-induced in Swiss mouse assessed as effect on writhings at 75 mg/kg, po after 20 mins
Mus musculus [6] = assay: Analgesic activity against phenylquinone-induced in Swiss mouse assessed as effect on writhings at 25 mg/kg, po after 20 mins; method in brief: as §2

SMILES | Activity (Rattus norvegicus [1]) | Activity (Mus musculus [2]) | Activity (Rattus norvegicus [3]) | Activity (Mus musculus [4]) | Activity (Mus musculus [5]) | Activity (Mus musculus [6])
CC1(C)CC(C)(O)N(Cc2ccco2)C(=S)N1 (stereo not given) | 10.3% | 15% |  |  |  | 
CC1(C)CC(C)(O)N(CCCN2CCCC2=O)C(=S)N1 (stereo not given) |  |  | 40.3% | 34% |  | 
CC1=CC(C)(C)NC(=S)N1c1ccccc1C#N |  | 0% | 0% | 25% |  | 
CC1=CC(C)(C)NC(=S)N1CCCC1OCC2(CO1)COC(CCCN1C(=S)NC(C)(C)C=C1C)OC2 (stereo not given) |  | 25% | 31.8% | 75% |  | 
CC1CC(O)N(CCCN2CCN(CCCN3C(=S)NC(C)CC3O)CC2)C(=S)N1 (stereo not given) | 38.6% | 40% |  |  |  | 
CC1CC(O)N(CCCC2OCC3(CO2)COC(CCCN2C(=S)NC(C)CC2O)OC3)C(=S)N1 (stereo not given) |  |  | 0% | 0% |  | 
CC1=CC(C)(C)NC(=S)N1Cc1ccco1 | 15.1% | 8.5% |  |  |  | 
CC1(C)CC(C)(O)N(CCc2c[nH]cn2)C(=S)N1 (stereo not given) |  | 25% | 65% | 100% | 50% | 12.5%
CC1(C)CC(C)(O)N(CCCn2ccnc2)C(=S)N1 (stereo not given) |  | 25% | 35% | 50% |  | 
CC1=CC(C)(C)NC(=S)N1c1n[nH]c(N2C(=S)NC(C)(C)C=C2C)n1 |  |  | 0% | 0% |  | 
CC1CC(O)N(CCCN2CCCC2=O)C(=S)N1 (stereo not given) | 36.3% | 50% |  |  |  | 
CC1=CC(C)(C)NC(=S)N1CCCn1ccnc1 | 32.5% | 40% |  |  |  | 
CC1(C)CC(C)(O)N(CCCN2CCN(CCCN3C(=S)NC(C)(C)CC3(C)O)CC2)C(=S)N1 (stereo not given) | 31.6% | 10% |  |  |  | 
CC(C)Cc1ccc(C(C)C(=O)O)cc1 (stereo not given) [IBUPROFEN] |  | 50% | 66.8% | 75% |  | 
